Test results taken from ChEMBL document CHEMBL6092210, “Synthesis, in vitro and in vivo biological evaluation of novel dual compounds targeting both acetylcholinesterase and serotonergic 5-HT4 receptors with potential interest in the treatment of Alzheimer's disease” (Eur J Med Chem, 2024).

Columns and labels:
Acetylcholinesterase [1] = target: T1, Acetylcholinesterase (Homo sapiens, UniProt P22303); experiment: Inhibition of recombinant human erythrocyte AChE using acetyl-or butyrylthiocholine iodide as substrate at 1 x 10^-6M preincubated for 5 mins followed by substrate addition and measured every min for 10 mins by Ellman's method relative to control; details: dose 1.0 10^-6M, time 15.0 min
T1 sequence (P22303 whole entry): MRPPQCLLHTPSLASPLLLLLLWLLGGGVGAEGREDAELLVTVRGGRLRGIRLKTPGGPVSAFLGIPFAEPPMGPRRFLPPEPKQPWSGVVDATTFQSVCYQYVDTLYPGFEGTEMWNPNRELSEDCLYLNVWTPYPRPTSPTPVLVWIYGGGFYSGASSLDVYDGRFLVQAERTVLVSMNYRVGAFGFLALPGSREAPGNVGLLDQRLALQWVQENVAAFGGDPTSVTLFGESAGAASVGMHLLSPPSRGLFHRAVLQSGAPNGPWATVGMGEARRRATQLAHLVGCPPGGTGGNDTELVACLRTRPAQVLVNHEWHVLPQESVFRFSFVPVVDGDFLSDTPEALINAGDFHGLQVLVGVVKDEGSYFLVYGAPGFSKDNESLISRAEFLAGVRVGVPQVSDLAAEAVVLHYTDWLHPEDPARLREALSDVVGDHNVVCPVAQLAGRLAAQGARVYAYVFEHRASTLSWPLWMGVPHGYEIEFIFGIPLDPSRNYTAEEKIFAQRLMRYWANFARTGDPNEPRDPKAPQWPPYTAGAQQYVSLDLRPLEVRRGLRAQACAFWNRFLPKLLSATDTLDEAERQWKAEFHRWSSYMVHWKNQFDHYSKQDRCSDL
Outline: (§1)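 AChE from human erythrocytes (0.05 U final) or recombinant AChE (0.025 U final), diluted in 20 mM HEPES pH 8 with 0.1 % Triton X-100, in an Ellman assay. DTNB is 0.3 mM in phosphate buffer pH 7.4 and compound is in DMSO. Enzyme and compound are preincubated 5 min at 25 °C. Reaction starts with 1 mM acetylthiocholine iodide solution.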

Acetylcholinesterase [2] = target: T1, Acetylcholinesterase; experiment: Inhibition of recombinant human erythrocyte AChE using acetyl-or butyrylthiocholine iodide as substrate preincubated for 5 mins followed by substrate addition and measured every min for 10 mins by Ellman's method
[3] = target: T2, 5-hydroxytryptamine receptor 4 (Homo sapiens, UniProt Q13639); experiment: Inhibition of human recombinant 5HT4 receptor at 1 x 10^-6M incubated for 60 mins relative to control; details: dose 1.0 10^-6M
T2 sequence (Q13639 whole entry): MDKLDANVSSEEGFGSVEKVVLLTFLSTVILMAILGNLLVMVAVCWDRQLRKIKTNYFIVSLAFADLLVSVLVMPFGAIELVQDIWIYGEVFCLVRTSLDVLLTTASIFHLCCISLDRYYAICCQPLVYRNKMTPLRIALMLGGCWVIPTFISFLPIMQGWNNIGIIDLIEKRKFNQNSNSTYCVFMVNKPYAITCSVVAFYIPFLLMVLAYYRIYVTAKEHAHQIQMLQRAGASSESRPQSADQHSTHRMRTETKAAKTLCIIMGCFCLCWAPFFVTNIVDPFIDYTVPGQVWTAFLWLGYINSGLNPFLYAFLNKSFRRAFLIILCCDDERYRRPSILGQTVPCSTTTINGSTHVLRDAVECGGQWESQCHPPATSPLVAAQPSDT
Outline: (§2)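 Membranes (2.5 μg protein) from a stable recombinant line expressing h5-HT4(b) receptor. Incubated in duplicate at 25 °C for 60 min with 0.2 nM [3H]-GR113808 in 25 mM Tris pH 7.4, with drug at 10^-6 or 10^-8 M. GF/C filtration; non-specific binding defined with 30 μM serotonin. Ki from five-point inhibition curves, ± SD.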

[4] = target: T2, 5-hydroxytryptamine receptor 4; experiment: Inhibition of human recombinant 5HT4 receptor at 1 x 10^-8M incubated for 60 mins relative to control; details: dose 1.0 10^-8M; outline: as §2
[5] = target: T2, 5-hydroxytryptamine receptor 4; experiment: Binding affinity to human recombinant 5HT4 receptor assessed as inhibition constant incubated for 60 mins
Acetylcholinesterase [6] = target: T1, Acetylcholinesterase; experiment: Inhibition of recombinant human erythrocyte AChE using acetyl-or butyrylthiocholine iodide as substrate at 1 x 10^-5M preincubated for 5 mins followed by substrate addition and measured every min for 10 mins by Ellman's method relative to control; details: dose 1.0 10^-5M, time 15.0 min; outline: as §1

SMILES | inhibition (Acetylcholinesterase [1]) [%] | IC50 (Acetylcholinesterase [2]) [nM] | inhibition [3] [%] | inhibition [4] [%] | Ki [5] [nM] | inhibition (Acetylcholinesterase [6]) [%] | inhibition (Acetylcholinesterase [1]; tested as the 2H-labelled form) [%] | inhibition ([3]; tested as the 2H-labelled form) [%] | inhibition ([4]; tested as the 2H-labelled form) [%]
Nc1ccc(C(=O)CCC2CCN(CC3CCCCC3)CC2)cc1 | 78 | 317 | 80 | 4 | – | – | – | – | –
COc1cc(NC(C)=O)c(Cl)cc1C(=O)CCC1CCN(CC2CCCCC2)CC1 | 98 | – | 94 | 1 | 270 | – | – | – | –
CCOc1cc(N)ccc1C(=O)CCC1CCN(CC2CCCCC2)CC1 | 93 | 87.1 | 101 | 38 | 24.7 | – | – | – | –
Nc1cc(OCCF)c(C(=O)CCC2CCN(CC3CCCCC3)CC2)cc1I | 45 | – | 101 | 22 | 521 | – | – | – | –
COc1cc(N)ccc1C(=O)CCC1CCN(CC2CCCCC2)CC1 | – | – | 96 | 10 | – | 97 | – | – | –
O=C(CCC1CCN(CC2CCCCC2)CC1)c1ccc(O)cc1 | 35 | – | 102 | 58 | 17.6 | – | – | – | –
Nc1cc(OCCF)c(C(=O)CCC2CCN(CC3CCCCC3)CC2)cc1Cl | 60 | – | 102 | 78 | – | – | – | – | –
COc1c(C(=O)CCC2CCN(CC3CCCCC3)CC2)cc(F)c(N)c1I | 89 | 234 | 89 | 2 | – | – | – | – | –
COc1cc(N)c(I)cc1C(=O)CCC1CCN(CC2CCCCC2)CC1 | – | – | 103 | 36 | – | 88 | – | – | –
COc1cc(N)c(Cl)cc1C(=O)CCC1CCN(CC2CCCCC2)CC1 | – | – | – | – | – | – | 92 | 98 | 29
CCOc1cc(N)c(I)cc1C(=O)CCC1CCN(CC2CCCCC2)CC1 | 51 | – | 103 | 65 | 86 | – | – | – | –
